Measured values reported in ChEMBL document CHEMBL1132974 (J Med Chem, 2000).
Values joined by “and” are separate entries in the source; they are usually repeats but may differ in a detail not shown here. Equal entries are not always repeated.

What was measured:
[1] = biological target: Histamine H1 receptor (Cavia porcellus) (UniProt P31389); assay: Negative logarithm of receptor dissociation constant Kp was reported; type: functional
Summary of the method: (§1)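 Guinea-pig ileum (0.1 µM atropine, 37 °C Tyrode's). […] Where several partial-agonist concentrations were used, the overall value comes from a Kaumann-Marano plot with slope constrained to unity.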

[2] = biological target: Histamine H1 receptor (Cavia porcellus) (UniProt P31389); assay: Intrinsic activity of the compounddwas reported in guinea pig ileum whole segment; type: functional, tissue-based
[3] = biological target: Histamine H1 receptor (Cavia porcellus) (UniProt P31389); assay: Relative potency in guinea pig ileum whole segment; value ranges from 4 to 15; type: functional, tissue-based
Histamine H1 receptor [4] = biological target: T1, Histamine H1 receptor (Cavia porcellus, UniProt P31389); assay: Effective concentration for agonist activity in guinea pig ileum whole segment; type: functional, tissue-based
[5] = biological target: Histamine H1 receptor (Rattus norvegicus) (UniProt P31390); assay: The compound was evaluated for intrinsic activity in relaxed rat aortic rings with intact endothelium, submaximally precontracted with 15.8 nM U-46,619; type: functional, tissue-based; design: unit not given here; settings: Aorta
Target sequence in this assay (P31390 whole entry): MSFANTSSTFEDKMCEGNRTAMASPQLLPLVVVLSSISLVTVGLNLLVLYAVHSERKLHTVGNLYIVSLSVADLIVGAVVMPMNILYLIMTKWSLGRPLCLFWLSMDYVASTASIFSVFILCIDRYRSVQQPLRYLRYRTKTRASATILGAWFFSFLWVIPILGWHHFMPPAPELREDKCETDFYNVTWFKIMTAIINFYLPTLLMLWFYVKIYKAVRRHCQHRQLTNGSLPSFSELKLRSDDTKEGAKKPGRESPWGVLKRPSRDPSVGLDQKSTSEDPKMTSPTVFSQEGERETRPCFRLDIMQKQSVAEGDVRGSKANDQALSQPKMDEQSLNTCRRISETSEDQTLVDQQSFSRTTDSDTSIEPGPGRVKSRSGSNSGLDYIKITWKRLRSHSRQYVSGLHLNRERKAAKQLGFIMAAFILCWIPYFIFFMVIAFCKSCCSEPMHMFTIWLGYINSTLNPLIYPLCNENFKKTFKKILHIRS

Histamine H1 receptor [6] = biological target: T2, Histamine H1 receptor (Rattus norvegicus, UniProt P31390); assay: Effective concentration for agonism activity in relaxed rat aortic rings with intact endothelium, submaximally precontracted with 15.8 nM U-46,619; type: functional, tissue-based, Aorta
[7] = biological target: Histamine H1 receptor (Rattus norvegicus) (UniProt P31390); assay: Relative potency was recorded in relaxed rat aortic rings with intact endothelium, submaximally precontracted with 15.8 nM U-46,619; value ranges from 244 to 450.; type: functional, tissue-based; settings: Aorta
Target sequence in this assay (P31390 whole entry): as above

[8] = biological target: Histamine H1 receptor (Cavia porcellus) (UniProt P31389); assay: Intrinsic activity was reported in guinea pig ileum whole segment.; type: functional, tissue-based
[9] = biological target: Histamine H1 receptor (Cavia porcellus) (UniProt P31389); assay: Relative potency in guinea pig ileum whole segment; value ranges from 51 to 88; type: functional, tissue-based
[10] = biological target: Histamine H1 receptor (Cavia porcellus) (UniProt P31389); assay: Negative logarithm of receptor dissociation constant Kp was reported in guinea pig ileum whole segment; type: functional, tissue-based; summary of the method: as §1
[11] = biological target: Histamine H1 receptor (Rattus norvegicus) (UniProt P31390); assay: concentration of mepyramine was determined
Target sequence in this assay (P31390 whole entry, looked up): as the sequence (P31390 whole entry) above

Histamine H3 receptor = Histamine H3 receptor (Cavia porcellus, UniProt Q9JI35); assay: Compound was evaluated for its antagonist affinity towards Histamine H3 receptor of guinea pig; type: functional; settings: read-out: pA2 (converted)
Summary of the method: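 Electrically stimulated guinea-pig ileal longitudinal muscle with myenteric plexus, isometric (7.5 mN). Cumulative (R)-α-methylhistamine curves were run with and without test compound (20 min), with 1 µM mepyramine present. Values were apparent pA2, or pD'2 where curves were depressed.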

Histamine H1 receptor [12] = biological target: T1, Histamine H1 receptor; assay: Antagonism of guinea pig ileum contraction at 100 nM mepyramine; type: functional, tissue-based; settings: read-out: pA2 (converted)
Summary of the method: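 Guinea-pig whole ileal segments (2.0–2.5 cm), isotonic, preload 0.5 g, Tyrode's at 37 °C, 95% O2/5% CO2, with 0.1 µM atropine throughout. […] Apparent pA2 = −log c + log(r−1); full pA2 from Schild plot, slope fixed at 1.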

Histamine H2 receptor = Histamine H2 receptor (Cavia porcellus, UniProt P47747); assay: Compound was evaluated for its antagonist affinity towards Histamine H2 receptor of guinea pig; type: functional; settings: read-out: pA2 (converted)
Histamine H1 receptor [13] = biological target: T1, Histamine H1 receptor; assay: Effective concentration for agonism activity in endothelium-denuded guinea pig aortic segment; type: functional, tissue-based, Aorta
Summary of the method: (§2)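 Guinea-pig thoracic aortic rings (2–4 mm), endothelium rubbed off, isometric (10 mN), modified Krebs-Henseleit (1.80 mM Ca2+), 37 °C. Cimetidine, corticosterone and cocaine (30 µM each), prazosin and yohimbine (0.3 µM each) and propranolol (0.1 µM) were present. […] The pEC50 shift was corrected using untreated control preparations.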

[14] = biological target: Muscarinic acetylcholine receptor M3 (Cavia porcellus, UniProt Q8VH26); assay: Compound was evaluated for its antagonist affinity towards Muscarinic acetylcholine receptor M3 of guinea pig; type: functional; settings: read-out: pA2 (converted)
Summary of the method: (§3)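 Functional antagonism assays in guinea-pig tissues, each run with 1 µM mepyramine present: M3 (whole ileum), β1 (right atrium), 5-HT1B (iliac artery), 5-HT3 (quiescent ileal longitudinal muscle with myenteric plexus). Results are given as apparent pA2, or pD'2 when only curve depression occurred.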

[15] = biological target: Histamine H1 receptor (Rattus norvegicus) (UniProt P31390); assay: Compound was evaluated for mepyramine antagonism effects in rat aorta (relaxation) at a mepyramine concentration of 100 nM; settings: read-out: pA2 (converted)
Target sequence in this assay (P31390 whole entry, looked up): as the sequence (P31390 whole entry) above

[16] = biological target: T3, Alpha-1D adrenergic receptor (Rattus norvegicus, UniProt P23944); assay: Compound was evaluated for its antagonist affinity towards Alpha-1D adrenergic receptor of rat; type: functional; settings: read-out: pA2 (converted)
T3 sequence (P23944 whole entry): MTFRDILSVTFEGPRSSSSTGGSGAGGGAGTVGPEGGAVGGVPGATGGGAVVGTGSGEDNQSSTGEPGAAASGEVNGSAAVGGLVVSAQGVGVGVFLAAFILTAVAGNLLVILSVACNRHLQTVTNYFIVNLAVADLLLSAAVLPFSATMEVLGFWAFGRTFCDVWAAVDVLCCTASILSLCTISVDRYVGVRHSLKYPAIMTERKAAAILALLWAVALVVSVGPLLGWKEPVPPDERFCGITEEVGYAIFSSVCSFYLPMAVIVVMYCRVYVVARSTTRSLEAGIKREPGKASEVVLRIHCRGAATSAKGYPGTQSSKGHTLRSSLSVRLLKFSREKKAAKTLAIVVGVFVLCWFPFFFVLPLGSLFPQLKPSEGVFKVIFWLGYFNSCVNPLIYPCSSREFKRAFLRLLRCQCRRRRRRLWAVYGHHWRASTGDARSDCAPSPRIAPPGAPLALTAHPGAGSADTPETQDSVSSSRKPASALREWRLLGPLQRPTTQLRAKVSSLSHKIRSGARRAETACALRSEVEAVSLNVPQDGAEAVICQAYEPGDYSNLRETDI
Summary of the method: (§4)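 Functional antagonism in rat tissues: α1D (thoracic aorta), 5-HT2A (tail artery), 5-HT4 (oesophageal tunica muscularis mucosae). Results are given as apparent pA2 from single-concentration rightward shifts, or pD'2 when only curve depression occurred.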

[17] = biological target: Beta-1 adrenergic receptor (Cavia porcellus, UniProt B0FL73); assay: Compound was evaluated for its antagonist affinity towards Beta-1 adrenergic receptor of guinea pig; type: functional; settings: read-out: pA2 (converted); summary of the method: as §3
Histamine H1 receptor [18] = biological target: T1, Histamine H1 receptor; assay: Compound was evaluated for mepyramine antagonism effects in guinea pig aorta (contraction) at a mepyramine concentration of 100 nM; type: functional, tissue-based; settings: read-out: pA2 (converted)
Summary of the method: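 Guinea-pig aortic rings with endothelium damaged, isometric (10 mN), 37 °C Krebs-Henseleit. Agonist curves were run with mepyramine (100 nM, about 60 min) after threshold PGF2α precontraction. Apparent pA2 = −log c + log(r−1).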

Histamine H1 receptor [19] = biological target: T1, Histamine H1 receptor; assay: Effective concentration for agonism activity in Endothelium-Denuded guinea pig aortic segment; type: functional, tissue-based, Aorta; summary of the method: as §2
Histamine H1 receptor [20] = biological target: T2, Histamine H1 receptor; assay: Compound was evaluated for mepyramine antagonism effects in rat aorta (relaxation) at a mepyramine concentration of 100 nM; type: functional, tissue-based; settings: read-out: pA2 (converted)
[21] = biological target: 5-hydroxytryptamine receptor 2A (Rattus norvegicus, UniProt P14842); assay: Compound was evaluated for its antagonist affinity towards 5-hydroxytryptamine 2A receptor of rat; type: functional; settings: read-out: pA2 (converted); summary of the method: as §4
[22] = biological target: 5-hydroxytryptamine receptor 4 (Rattus norvegicus, UniProt Q62758); assay: Compound was evaluated for its antagonist affinity towards 5-hydroxytryptamine 4 receptor of rat; type: functional; settings: read-out: pA2 (converted); summary of the method: as §4
[23] = biological target: 5-hydroxytryptamine receptor 1B (Cavia porcellus); assay: Compound was evaluated for its antagonist affinity towards 5-hydroxytryptamine 1B receptor of guinea pig; settings: read-out: pA2 (converted)
Histamine H1 receptor [24] = biological target: T2, Histamine H1 receptor; assay: Compound was evaluated for mepyramine antagonism effects in rat aorta (relaxation) at a mepyramine concentration of 100 nM; settings: read-out: pA2 (converted)

Histamine H3 receptor, sequence (Q9JI35 whole entry): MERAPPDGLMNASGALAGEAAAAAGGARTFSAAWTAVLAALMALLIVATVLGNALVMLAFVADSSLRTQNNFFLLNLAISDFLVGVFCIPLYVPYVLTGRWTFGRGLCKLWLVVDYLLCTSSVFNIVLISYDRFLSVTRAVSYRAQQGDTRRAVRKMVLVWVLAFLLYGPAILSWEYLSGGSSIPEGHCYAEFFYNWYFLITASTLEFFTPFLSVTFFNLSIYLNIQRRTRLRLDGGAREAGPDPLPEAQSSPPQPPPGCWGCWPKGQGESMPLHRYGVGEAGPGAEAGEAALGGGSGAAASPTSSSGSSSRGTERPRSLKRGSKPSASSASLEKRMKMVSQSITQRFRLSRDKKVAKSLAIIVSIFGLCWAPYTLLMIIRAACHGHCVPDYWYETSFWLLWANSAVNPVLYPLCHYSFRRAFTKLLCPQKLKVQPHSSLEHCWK
T2 sequence (P31390 whole entry): as the sequence (P31390 whole entry) above
Muscarinic acetylcholine receptor M3, sequence (Q8VH26 whole entry): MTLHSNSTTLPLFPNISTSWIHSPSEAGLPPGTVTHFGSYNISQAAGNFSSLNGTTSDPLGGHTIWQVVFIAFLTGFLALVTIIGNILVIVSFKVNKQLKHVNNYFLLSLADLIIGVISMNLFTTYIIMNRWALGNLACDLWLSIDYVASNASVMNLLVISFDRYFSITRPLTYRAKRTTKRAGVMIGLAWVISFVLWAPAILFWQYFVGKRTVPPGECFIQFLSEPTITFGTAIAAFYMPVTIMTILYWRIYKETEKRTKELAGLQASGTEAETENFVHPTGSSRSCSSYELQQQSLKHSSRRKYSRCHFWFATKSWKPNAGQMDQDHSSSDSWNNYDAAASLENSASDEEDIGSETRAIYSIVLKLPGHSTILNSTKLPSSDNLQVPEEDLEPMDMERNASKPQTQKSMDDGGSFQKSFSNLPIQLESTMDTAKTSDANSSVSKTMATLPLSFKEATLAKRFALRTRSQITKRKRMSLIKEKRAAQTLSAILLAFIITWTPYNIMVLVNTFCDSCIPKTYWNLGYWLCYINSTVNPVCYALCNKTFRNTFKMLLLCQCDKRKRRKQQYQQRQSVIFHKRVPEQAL
Histamine H2 receptor, sequence (P47747 whole entry): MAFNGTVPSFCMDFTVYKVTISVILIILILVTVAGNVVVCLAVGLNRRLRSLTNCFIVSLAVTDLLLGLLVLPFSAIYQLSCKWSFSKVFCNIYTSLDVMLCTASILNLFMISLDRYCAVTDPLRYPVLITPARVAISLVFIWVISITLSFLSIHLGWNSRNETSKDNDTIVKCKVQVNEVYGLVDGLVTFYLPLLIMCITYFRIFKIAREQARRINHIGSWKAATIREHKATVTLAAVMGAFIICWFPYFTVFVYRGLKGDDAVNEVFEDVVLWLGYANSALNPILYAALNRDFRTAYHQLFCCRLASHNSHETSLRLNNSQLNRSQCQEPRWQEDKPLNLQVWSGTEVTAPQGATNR
T1 sequence (P31389 whole entry): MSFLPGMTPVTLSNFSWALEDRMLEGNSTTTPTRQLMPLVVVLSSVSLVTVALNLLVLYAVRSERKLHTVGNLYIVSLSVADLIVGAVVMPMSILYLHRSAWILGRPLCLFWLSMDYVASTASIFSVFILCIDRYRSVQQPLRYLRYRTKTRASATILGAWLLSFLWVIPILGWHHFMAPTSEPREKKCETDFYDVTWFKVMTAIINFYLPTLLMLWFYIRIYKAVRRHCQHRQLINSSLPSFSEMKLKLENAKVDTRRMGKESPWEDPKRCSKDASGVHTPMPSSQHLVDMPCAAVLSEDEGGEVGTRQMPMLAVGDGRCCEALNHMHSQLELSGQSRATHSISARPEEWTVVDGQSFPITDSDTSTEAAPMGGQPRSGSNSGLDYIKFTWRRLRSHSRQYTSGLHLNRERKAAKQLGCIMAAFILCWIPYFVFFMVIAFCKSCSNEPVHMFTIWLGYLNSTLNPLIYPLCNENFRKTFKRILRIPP
Histamine H1 receptor (Cavia porcellus), sequence (P31389 whole entry): as above
5-hydroxytryptamine receptor 4, sequence (Q62758 whole entry): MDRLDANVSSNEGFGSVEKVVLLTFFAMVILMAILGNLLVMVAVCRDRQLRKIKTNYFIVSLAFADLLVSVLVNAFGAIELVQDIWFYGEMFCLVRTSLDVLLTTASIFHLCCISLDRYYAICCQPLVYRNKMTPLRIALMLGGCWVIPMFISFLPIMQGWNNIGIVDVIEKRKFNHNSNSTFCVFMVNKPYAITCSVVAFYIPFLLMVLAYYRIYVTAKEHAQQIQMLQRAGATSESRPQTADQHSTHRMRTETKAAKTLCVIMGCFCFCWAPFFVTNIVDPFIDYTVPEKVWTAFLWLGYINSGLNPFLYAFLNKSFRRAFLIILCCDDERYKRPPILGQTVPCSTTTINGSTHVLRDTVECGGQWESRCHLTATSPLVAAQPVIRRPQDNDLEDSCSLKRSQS
5-hydroxytryptamine receptor 2A, sequence (P14842 whole entry): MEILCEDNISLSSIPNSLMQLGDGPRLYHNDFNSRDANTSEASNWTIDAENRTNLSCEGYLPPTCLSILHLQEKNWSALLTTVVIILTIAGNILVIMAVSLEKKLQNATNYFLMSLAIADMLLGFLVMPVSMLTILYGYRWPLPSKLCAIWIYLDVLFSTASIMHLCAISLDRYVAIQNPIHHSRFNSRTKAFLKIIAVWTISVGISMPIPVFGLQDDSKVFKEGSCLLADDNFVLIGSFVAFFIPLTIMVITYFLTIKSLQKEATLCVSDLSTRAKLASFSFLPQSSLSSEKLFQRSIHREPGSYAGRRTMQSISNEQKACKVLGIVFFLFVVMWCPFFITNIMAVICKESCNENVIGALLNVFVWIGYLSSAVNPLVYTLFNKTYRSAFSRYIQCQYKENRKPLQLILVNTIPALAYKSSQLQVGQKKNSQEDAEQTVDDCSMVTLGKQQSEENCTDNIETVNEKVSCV
Beta-1 adrenergic receptor, sequence (B0FL73 whole entry): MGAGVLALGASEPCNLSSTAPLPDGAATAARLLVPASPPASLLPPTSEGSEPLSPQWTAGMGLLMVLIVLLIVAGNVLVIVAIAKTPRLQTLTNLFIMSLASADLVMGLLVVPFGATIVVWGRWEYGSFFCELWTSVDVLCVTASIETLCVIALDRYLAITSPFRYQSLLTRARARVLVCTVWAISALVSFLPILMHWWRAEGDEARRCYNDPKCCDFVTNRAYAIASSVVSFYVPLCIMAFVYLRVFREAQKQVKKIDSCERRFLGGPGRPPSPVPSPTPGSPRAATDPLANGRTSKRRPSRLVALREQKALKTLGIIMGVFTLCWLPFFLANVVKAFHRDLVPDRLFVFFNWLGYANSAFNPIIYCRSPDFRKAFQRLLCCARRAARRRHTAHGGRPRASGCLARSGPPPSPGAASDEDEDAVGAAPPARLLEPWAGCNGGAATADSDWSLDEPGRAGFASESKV

| SMILES | EC50 (Histamine H1 receptor [4]) | Emax [5] | EC50 (Histamine H1 receptor [6]) | Emax [8] | pKp [10] | Kb (Histamine H3 receptor) | Kb (Histamine H1 receptor [12]) | Kb (Histamine H2 receptor) | EC50 (Histamine H1 receptor [13]) | Kb [14] | Kb [16] | Kb [17] | Kb (Histamine H1 receptor [18]) | EC50 (Histamine H1 receptor [19]) | Kb [21] | Kb [22] | further results |
| --- | --- | --- | --- | --- | --- | --- | --- | --- | --- | --- | --- | --- | --- | --- | --- | --- | --- |
| NCCc1c[nH]c(C(c2ccccc2)c2ccccc2)n1 | 2570 nM |  |  |  |  |  |  |  |  |  |  |  |  |  |  |  | pKp [1]: 5.37; Emax [2]: 28; Relative potency [3]: 8 |
| c1ccc(C(CCc2nc(CCN3CCCC3)c[nH]2)c2ccccc2)cc1 | 295 nM | 21 | 1350 nM | 28 | 6.52 |  |  |  |  |  |  |  |  |  |  |  | Relative potency [7]: 331; Relative potency [9]: 67; Concentration [11]: 100 nM |
| c1ccc(C(CCc2nc(CCNC3CC3)c[nH]2)c2ccccc2)cc1 | 148 nM | 56 and 62 | 355 nM |  | 6.17 | > 501 nM | 1.41 nM and 2.14 nM | 20000 nM | 2290 nM | 933 nM |  |  |  |  |  |  | Kb [15]: 5.75 nM |
| NCCc1cnc(CCC(c2ccccc2)c2ccccc2)[nH]1 | 182 nM |  | 851 nM |  |  | > 1580 nM |  | 34700 nM |  | 2820 nM | 3550 nM | 45700 nM | 1.58 nM and 0.977 nM | 1950 nM and 309 nM | 6460 nM | > 3160 nM | Kb (Histamine H1 receptor [12]; in the assay text read “at 1-30 nM mepyramine” for “at 100 nM mepyramine”): 0.776 nM; Kb (Histamine H1 receptor [20]): 9.12 nM; Kb [23]: 14100 nM |
| CCNCCc1c[nH]c(CCC(c2ccccc2)c2ccccc2)n1 | 302 nM | 44 and 47 | 646 nM | 89 | 5.75 | > 1000 nM |  | 31600 nM |  | 1020 nM |  |  |  |  |  |  | Kb (Histamine H1 receptor [12]; in the assay text read “at 5 nM mepyramine” for “at 100 nM mepyramine”): 1.55 nM |
| CNCCc1cnc(CCC(c2ccccc2)c2ccccc2)[nH]1 | 57.5 nM |  | 158 nM |  |  | > 1580 nM | 0.741 nM and 1.35 nM | 12600 nM | 490 nM | 3550 nM | 5750 nM | 14500 nM | 1.78 nM | 77.6 nM | 4070 nM | > 1580 nM | Kb (Histamine H1 receptor [24]): 9.55 nM |
